From ChEMBL document CHEMBL4049460, “Trisubstituted Imidazoles with a Rigidized Hinge Binding Motif Act As Single Digit nM Inhibitors of Clinically Relevant EGFR L858R/T790M and L858R/T790M/C797S Mutants: An Example of Target Hopping” (J Med Chem, 2017) come the findings set out here.

The target of data set [1] is Epidermal growth factor receptor (Homo sapiens, UniProt P00533, L858R). Briefly: Inhibition of recombinant human GST-tagged EGFR L858R mutant cytoplasmic domain expressed in baculovirus expression system preincubated for 20 mins followed by addition of [33P]-ATP measured after 2 hrs by filter-binding method. The conditions noted are these: read-out: IC50.
The nature of data set [2]: Solubility of the compound at pH 7.5 by UV-HPLC analysis. The format is physicochemical. The conditions noted are these: buffer, read-out: solubility. Summed up: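 Solubility measured in the kinase assay buffer (pH 7.5); concentration determined by HPLC with UV detection.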
Data set [3] concerns the target T1, Epidermal growth factor receptor (Homo sapiens, UniProt P00533). Briefly: Binding affinity to wild-type human EGFR (669 to 1011 residues) expressed in bacterial system incubated for 1 hr. It counts as ADME. Summed up: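 Competition binding of inhibitor against an immobilized active-site-directed ligand; Kd read out. Compound and kinase combined and equilibrated for 1 h without dilution (study arm C).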

The target of data set [4] is T1, Epidermal growth factor receptor. Briefly: Binding affinity to wild-type human EGFR (669 to 1011 residues) expressed in bacterial system preincubated for 1 hr followed by 30 fold dilution measured after 5 hrs. The format is ADME. The method, boiled down:
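Competition binding against an immobilized active-site-directed ligand; Kd read out. Compound and kinase combined and equilibrated 1 h, then diluted 30-fold in reaction buffer and equilibrated a further 5 h (study arm B).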

The species entered for data set [5] is Homo sapiens. Briefly: Inhibition of recombinant human N-terminally GST-His6 tagged EGFR 746-750 deletion mutant (M672 to A1210 residues) C-terminal fragment harboring 3C cleavage site expressed in Baculovirus infected Sf9 cells assessed as residual activity at 1 uM in presence of [33-gamma]-ATP after 60 mins by scintillation counting method relative to control.

The species entered for data set [6] is Homo sapiens. Briefly: Inhibition of recombinant human N-terminally GST-His6 tagged EGFR del 747-752/P753S mutant (H672 to A1210 residues) C-terminal fragment harboring 3C cleavage site expressed in Baculovirus infected Sf9 cells assessed as residual activity at 1 uM in presence of [33-gamma]-ATP after 60 mins by scintillation counting method relative to control.

Data set [7] is filed under the species Homo sapiens. Briefly: Inhibition of recombinant human N-terminally GST-His6 tagged EGFR del 752-759 mutant (H672 to A1210 residues) C-terminal fragment harboring 3C cleavage site expressed in Baculovirus infected Sf9 cells assessed as residual activity at 1 uM in presence of [33-gamma]-ATP after 60 mins by scintillation counting method relative to control.

In data set [8] the test system is Epidermal growth factor receptor (Homo sapiens), P00533 [G719C]. Briefly: Inhibition of recombinant human N-terminally GST-His6 tagged EGFR G719C mutant (H672 to A1210 residues) C-terminal fragment harboring 3C cleavage site expressed in Baculovirus infected Sf9 cells assessed as residual activity at 1 uM in presence of [33-gamma]-ATP after 60 mins by scintillation counting method relative to control.

Data set [9] relates to Epidermal growth factor receptor (Homo sapiens), P00533 [G719S]. Briefly: Inhibition of recombinant human N-terminally GST-His6 tagged EGFR G719S mutant (H672 to A1210 residues) C-terminal fragment harboring 3C cleavage site expressed in Baculovirus infected Sf9 cells assessed as residual activity at 1 uM in presence of [33-gamma]-ATP after 60 mins by scintillation counting method relative to control.

Data set [10] deals with Epidermal growth factor receptor (Homo sapiens), P00533 [L858R]. Briefly: Inhibition of recombinant human N-terminally GST-His6 tagged EGFR L858R mutant (H672 to A1210 residues) C-terminal fragment harboring 3C cleavage site expressed in Baculovirus infected Sf9 cells assessed as residual activity at 1 uM in presence of [33-gamma]-ATP after 60 mins by scintillation counting method relative to control.

For data set [11], the system named is Epidermal growth factor receptor (Homo sapiens), P00533 [L861Q]. Briefly: Inhibition of recombinant human N-terminally GST-His6 tagged EGFR L861Q mutant (H672 to A1210 residues) C-terminal fragment harboring 3C cleavage site expressed in Baculovirus infected Sf9 cells assessed as residual activity at 1 uM in presence of [33-gamma]-ATP after 60 mins by scintillation counting method relative to control.

Data set [12] has as its system Epidermal growth factor receptor (Homo sapiens), P00533 [L858R,T790M]. Briefly: Inhibition of recombinant human N-terminally GST-His6 tagged EGFR T790M/L858R double mutant (H672 to A1210 residues) C-terminal fragment harboring 3C cleavage site expressed in Baculovirus infected Sf9 cells assessed as residual activity at 1 uM in presence of [33-gamma]-ATP after 60 mins by scintillation counting method relative to control.

The target in data set [13] is EGFR (wild-type) (Homo sapiens, UniProt P00533). Briefly: Inhibition of recombinant wild-type human N-terminally GST-His6 tagged EGFR (H672 to A1210 residues) C-terminal fragment harboring 3C cleavage site expressed in Baculovirus infected Sf9 cells assessed as residual activity at 1 uM in presence of [33-gamma]-ATP after 60 mins by scintillation counting method relative to control. Particulars: read-out: Activity.

In data set [14] the target is Receptor tyrosine-protein kinase erbB-2 (Homo sapiens) (UniProt P04626). Briefly: Inhibition of recombinant wild-type human N-terminally GST-His6 tagged ERBB2 (Q679 to V1255 residues) C-terminal fragment harboring thrombin cleavage site expressed in Baculovirus infected Sf9 cells assessed as residual activity at 1 uM in presence of [33-gamma]-ATP after 60 mins by scintillation counting method relative to control.

The target in data set [15] is Mitogen-activated protein kinase 9 (Homo sapiens) (UniProt P45984). Briefly: Inhibition of recombinant full-length human JNK2 (M1 to Y424 residues) expressed in Escherichia coli assessed as residual activity at 1 uM in presence of [33-gamma]-ATP after 60 mins by scintillation counting method relative to control.
The target of data set [16] is Mitogen-activated protein kinase kinase kinase kinase 5 (Homo sapiens) (UniProt Q9Y4K4). Briefly: Inhibition of MAP4K5 (unknown origin) assessed as residual activity at 1 uM in presence of [33-gamma]-ATP after 60 mins by scintillation counting method relative to control.
Data set [17] concerns the target Serine/threonine-protein kinase 26 (Homo sapiens) (UniProt Q9P289). Briefly: Inhibition of recombinant full-length human MST4 (M1 to P416 residues) harboring thrombin cleavage site expressed in Baculovirus infected Sf9 cells assessed as residual activity at 1 uM in presence of [33-gamma]-ATP after 60 mins by scintillation counting method relative to control.
Data set [18] addresses Mitogen-activated protein kinase 14 (Homo sapiens, UniProt Q16539). Briefly: Inhibition of p38alpha MAPK (unknown origin) assessed as decrease in ATF2 phosphorylation at Thr69/71 at 1 uM after 1 hr by ELISA.
The species entered for data set [19] is Homo sapiens. Briefly: Selectivity ratio of IC50 for p38alpha MAPK (unknown origin) to IC50 for recombinant human GST-tagged EGFR L858R/T790M double mutant cytoplasmic domain expressed in baculovirus expression system.
In data set [20] the test system is Epidermal growth factor receptor (Homo sapiens), P00533 [L858R]. Briefly: Ratio of Kd for human EGFR L858R mutant (669 to 1011 residues) after 1 hr to Kd for human EGFR L858R mutant (669 to 1011 residues) after 6 hrs. Summed up: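 Kd from competition with an immobilized active-site-directed ligand […]. Ratio compares 1 h compound–kinase equilibration against an arm with 6 h overall equilibration.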

Converted amounts (≈) assume the structure as drawn. Bounds are passed on as bounds.

Sequence of Serine/threonine-protein kinase 26 (Homo sapiens) (Q9P289 2-416 limits assumed): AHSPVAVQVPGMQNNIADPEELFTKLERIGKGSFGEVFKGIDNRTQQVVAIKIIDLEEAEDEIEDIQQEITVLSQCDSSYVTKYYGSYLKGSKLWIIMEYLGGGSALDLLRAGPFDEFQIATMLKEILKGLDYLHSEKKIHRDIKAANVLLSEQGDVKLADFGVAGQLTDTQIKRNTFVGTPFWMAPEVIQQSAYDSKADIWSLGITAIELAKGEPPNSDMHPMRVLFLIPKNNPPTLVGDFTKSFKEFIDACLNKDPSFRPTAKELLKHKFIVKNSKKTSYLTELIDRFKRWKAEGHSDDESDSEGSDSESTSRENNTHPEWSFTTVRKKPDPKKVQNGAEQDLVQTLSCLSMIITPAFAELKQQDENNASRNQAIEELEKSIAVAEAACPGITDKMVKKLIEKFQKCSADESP
Sequence of Mitogen-activated protein kinase kinase kinase kinase 5 (Homo sapiens) (Q9Y4K4 whole entry, looked up, the tested form may be a part): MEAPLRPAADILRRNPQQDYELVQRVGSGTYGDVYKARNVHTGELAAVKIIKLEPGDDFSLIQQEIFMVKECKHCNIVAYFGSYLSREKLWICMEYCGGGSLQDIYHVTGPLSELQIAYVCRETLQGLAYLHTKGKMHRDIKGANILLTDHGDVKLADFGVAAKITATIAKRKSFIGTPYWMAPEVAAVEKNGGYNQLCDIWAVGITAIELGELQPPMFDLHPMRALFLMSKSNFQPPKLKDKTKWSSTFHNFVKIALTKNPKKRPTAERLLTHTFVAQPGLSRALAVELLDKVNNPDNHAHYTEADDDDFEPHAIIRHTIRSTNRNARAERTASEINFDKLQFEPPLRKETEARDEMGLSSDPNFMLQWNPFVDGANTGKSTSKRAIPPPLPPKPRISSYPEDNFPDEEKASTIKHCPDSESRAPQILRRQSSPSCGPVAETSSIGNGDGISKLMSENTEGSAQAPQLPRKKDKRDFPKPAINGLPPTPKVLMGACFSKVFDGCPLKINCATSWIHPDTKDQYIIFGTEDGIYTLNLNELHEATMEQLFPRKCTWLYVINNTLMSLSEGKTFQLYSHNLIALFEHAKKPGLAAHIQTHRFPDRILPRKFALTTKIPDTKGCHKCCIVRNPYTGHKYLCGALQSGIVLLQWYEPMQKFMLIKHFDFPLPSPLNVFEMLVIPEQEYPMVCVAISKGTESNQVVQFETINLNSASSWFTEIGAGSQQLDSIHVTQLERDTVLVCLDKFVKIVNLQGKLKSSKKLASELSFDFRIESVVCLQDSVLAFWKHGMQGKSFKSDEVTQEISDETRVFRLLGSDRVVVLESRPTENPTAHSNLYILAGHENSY
Sequence of Mitogen-activated protein kinase 14 (Q16539 whole entry, the tested form may be a part): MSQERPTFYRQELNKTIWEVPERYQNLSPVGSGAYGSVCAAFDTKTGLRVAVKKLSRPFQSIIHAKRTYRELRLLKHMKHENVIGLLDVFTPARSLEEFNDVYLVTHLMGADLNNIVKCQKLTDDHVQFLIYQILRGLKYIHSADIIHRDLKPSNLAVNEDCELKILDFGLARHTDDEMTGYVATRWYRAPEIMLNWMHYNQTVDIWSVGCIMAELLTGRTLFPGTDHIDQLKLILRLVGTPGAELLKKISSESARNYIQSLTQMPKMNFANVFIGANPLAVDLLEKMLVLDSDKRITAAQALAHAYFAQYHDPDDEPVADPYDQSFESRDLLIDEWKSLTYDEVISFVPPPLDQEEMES
Sequence of Receptor tyrosine-protein kinase erbB-2 (Homo sapiens) (P04626 whole entry, the tested form may be a part): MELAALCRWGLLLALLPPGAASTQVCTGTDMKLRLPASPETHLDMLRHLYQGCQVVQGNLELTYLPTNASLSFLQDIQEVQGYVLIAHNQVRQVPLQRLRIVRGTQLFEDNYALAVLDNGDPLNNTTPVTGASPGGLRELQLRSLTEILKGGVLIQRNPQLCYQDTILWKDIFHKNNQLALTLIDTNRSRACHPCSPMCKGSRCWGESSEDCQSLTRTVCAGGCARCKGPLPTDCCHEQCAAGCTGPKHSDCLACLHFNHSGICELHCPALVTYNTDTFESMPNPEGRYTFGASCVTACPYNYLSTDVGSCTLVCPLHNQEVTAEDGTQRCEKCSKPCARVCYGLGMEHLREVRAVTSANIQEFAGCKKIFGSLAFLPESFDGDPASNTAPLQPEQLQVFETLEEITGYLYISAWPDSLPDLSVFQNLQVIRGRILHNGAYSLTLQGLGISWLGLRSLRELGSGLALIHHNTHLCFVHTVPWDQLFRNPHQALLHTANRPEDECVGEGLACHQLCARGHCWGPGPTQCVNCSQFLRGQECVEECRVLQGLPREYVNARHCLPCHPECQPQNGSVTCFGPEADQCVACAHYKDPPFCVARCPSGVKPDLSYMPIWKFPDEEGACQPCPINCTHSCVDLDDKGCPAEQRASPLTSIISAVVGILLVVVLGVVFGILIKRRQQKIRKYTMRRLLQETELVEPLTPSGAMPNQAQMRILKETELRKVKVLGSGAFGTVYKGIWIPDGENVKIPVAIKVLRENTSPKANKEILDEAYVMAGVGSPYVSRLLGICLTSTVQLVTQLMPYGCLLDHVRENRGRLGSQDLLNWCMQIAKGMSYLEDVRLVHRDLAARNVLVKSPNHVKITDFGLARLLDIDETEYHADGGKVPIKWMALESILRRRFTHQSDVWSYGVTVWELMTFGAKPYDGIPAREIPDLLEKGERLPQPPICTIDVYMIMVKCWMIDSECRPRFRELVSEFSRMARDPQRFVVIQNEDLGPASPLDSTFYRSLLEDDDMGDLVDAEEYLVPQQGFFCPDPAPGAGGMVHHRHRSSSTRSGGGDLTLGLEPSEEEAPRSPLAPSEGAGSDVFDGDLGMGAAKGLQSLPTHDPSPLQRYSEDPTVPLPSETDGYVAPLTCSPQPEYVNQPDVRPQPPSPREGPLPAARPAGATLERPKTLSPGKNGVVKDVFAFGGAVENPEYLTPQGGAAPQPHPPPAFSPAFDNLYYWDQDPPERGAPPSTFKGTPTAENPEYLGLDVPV
Sequence of Mitogen-activated protein kinase 9 (Homo sapiens) (P45984 whole entry, looked up, the tested form may be a part): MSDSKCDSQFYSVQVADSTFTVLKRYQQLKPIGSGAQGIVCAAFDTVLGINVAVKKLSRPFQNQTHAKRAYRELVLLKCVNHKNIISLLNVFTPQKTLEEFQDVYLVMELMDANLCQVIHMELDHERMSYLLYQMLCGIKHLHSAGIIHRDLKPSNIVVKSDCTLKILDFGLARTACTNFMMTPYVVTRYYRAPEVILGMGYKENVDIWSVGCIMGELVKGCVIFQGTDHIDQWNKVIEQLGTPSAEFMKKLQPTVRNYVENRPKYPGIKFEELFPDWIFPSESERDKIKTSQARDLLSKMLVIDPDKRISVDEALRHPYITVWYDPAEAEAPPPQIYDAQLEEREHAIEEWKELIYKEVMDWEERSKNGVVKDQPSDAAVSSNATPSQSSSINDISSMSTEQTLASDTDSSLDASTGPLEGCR

Turning to `C=CC(=O)Nc1cccc(-c2c[nH]c3nccc(-c4[nH]c(CCCO)nc4-c4ccc(F)cc4)c23)c1`, the IC50 in [1] was below 0.3 nM; in data set [18] it was 214 nM. The solubility in [2] was determined as 299 µg/mL (≈ 621 µM). Moreover, the Kd worked out at 2 nM in [3] and 3.4 nM in [4]. In addition, the Activity in data set [5] is 3%; in data set [6], 4%; in data set [7], 6%; in [8] it was 37%; in [9], 22%; in [10], 6%. Besides, the Activity in data set [11] worked out at 3%; in data set [12] it was 21%; in data set [14] it was 17%; in data set [15], 37%; in [16], 2%; in data set [17] it was 47%. In [13], the activity at 1 h, 1 µM came to 5%. For the same molecule, in data set [19], the Ratio IC50 came to 140. In addition, the Ratio in [20] fell in the range of 3 to 5.

By IC50 is commonly meant the concentration at which inhibition is half-maximal. As a reminder, the solubility is how much of the substance goes into solution per volume. What is called Kd is the concentration at which binding is half-saturated.
